Assays:
[1] = Partition coefficient, P in n-octanol/phosphate buffer at pH 7.0
[2] = Antioxidant spin trapping activity assessed as alkoxyl radical adducts formation from ethanol; assay type: physicochemical
Summary of the method: (§1)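 Alkoxyl adducts by nucleophilic addition: spin trap (1 M, init. conc., in methanol or ethanol) incubated 10 s with FeCl3 (2 mM in the alcohol), then stopped by 1:20 dilution with phosphate buffer (0.3 M, pH 7.4, 20 mM DTPA); ESR recorded at 9.7 GHz, sweep width 80 G.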

[3] = Antioxidant spin trapping activity assessed as carbon centered radical adduct formation from methanol; assay type: physicochemical
Summary of the method: (§2)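 Fenton-type generation of alcohol-derived carbon radicals: spin trap (40 mM, init. conc.), FeSO4 (1 mM), EDTA (2 mM), H2O2 (0.2%) in methanol or ethanol/water; stopped after 10 s by 1:1 dilution with 300 mM phosphate buffer pH 7.4 containing 20 mM DTPA; ESR: sweep 80 G, modulation 0.21 G, 20 mW, gain 4×10^4, 57 G/min.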

[4] = Antioxidant spin trapping activity assessed as carbon centered radical adduct formation from ethanol; assay type: physicochemical
Summary of the method: as §2

[5] = Antioxidant spin trapping activity assessed as carbon centered radical adduct formation from formate; assay type: physicochemical
Summary of the method: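 CO2 anion radical adducts: spin trap (40 mM, init. conc.) with FeSO4 (1 mM), EDTA (2 mM), H2O2 (0.2%) in aqueous sodium formate (200 mM); reaction stopped after 10 s by 1:1 dilution into 300 mM phosphate buffer pH 7.4 with 20 mM DTPA, then ESR spectrum recorded (sweep width 80 G).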

[6] = Antioxidant spin trapping activity assessed as hydroxyl radical adducts formation by Fenton system; assay type: physicochemical
Summary of the method: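 Hydroxyl adducts: spin trap (40 mM, initial) with Fenton mix of FeSO4 (1 mM), EDTA (2 mM), H2O2 (0.2%); after 10 s diluted 1:1 with 300 mM phosphate buffer pH 7.4 containing 20 mM DTPA; ESR at sweep 80 G, modulation 0.21 G, microwave 20 mW, time constant 0.08 s, gain 2×10^4, 57 G/min.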

[7] = Antioxidant spin trapping activity assessed as alkoxyl radical adducts formation from methanol; assay type: physicochemical
Summary of the method: as §1

SMILES	P [1]	Activity [2]	Activity [3]	Activity [4]	Activity [5]	Activity [6]	Activity [7]
CCOC(=O)C1(C)CCC=[N+]1[O-] (stereo unspecified)	0.15						
CC1(C(N)=O)CCC=[N+]1[O-] (stereo unspecified)	0.016						
CCCC1(C(N)=O)CCC=[N+]1[O-] (stereo unspecified)	0.211	Active	Active	Active	Active	Active	
CCC1(C(N)=O)CCC=[N+]1[O-] (stereo unspecified)	0.056				Active	Active	
CCCCCC1(C(N)=O)CCC=[N+]1[O-] (stereo unspecified)	2.72	Active	Active	Active	Active	Active	Active
CCCCC1(C(N)=O)CCC=[N+]1[O-] (stereo unspecified)	0.668				Active	Active	

Source: ChEMBL document CHEMBL1140030, “Spin trapping experiments with different carbamoyl-substituted EMPO derivatives” (Bioorg Med Chem, 2008)
